Source: ChEMBL document CHEMBL1143164, “Synthesis and structure-activity relationships of ring-opened 17-hydroxywortmannins: potent phosphoinositide 3-kinase inhibitors with improved properties and anticancer efficacy” (J Med Chem, 2008)
Active and inactive are the calls of the source. The calls are words filed in the database; no cut-off is given here.

Experiments:
[1] = Antitumor activity against human U87MG cells xenografted mouse administered intravenously thrice a week for two weeks; format: functional, U-87MG ATCC; conditions: U-87 MG, iv, 336 h, read-out: MED
How it was run: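 Nude mice bearing U87MG glioma xenografts; dosed iv in PBS at the stated doses and schedules for 2 weeks. Tumor growth was monitored twice weekly, and tumor volume was determined by a previously described method.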

[2] = biological target: Serine/threonine-protein kinase mTOR (Homo sapiens, UniProt P42345); test: Inhibition of mTOR
[3] = Inhibition of GSK3
[4] = Antitumor activity against human U87MG cells xenografted mouse administered intravenously once a week for two weeks; format: functional, U-87MG ATCC; conditions: U-87 MG, iv, 336 h, read-out: MED
How it was run: (§1)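 Nude mice bearing U87MG glioma xenografts; compound in PBS given intravenously on the stated schedule for 2 weeks. Tumor growth was monitored twice a week, and tumor volume was determined by a previously described method. Efficacy was expressed as minimum efficacious dose.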

[5] = biological target: RAC-alpha serine/threonine-protein kinase (Homo sapiens, UniProt P31749); test: Inhibition of AKT1
Sequence of RAC-alpha serine/threonine-protein kinase (P31749 whole entry): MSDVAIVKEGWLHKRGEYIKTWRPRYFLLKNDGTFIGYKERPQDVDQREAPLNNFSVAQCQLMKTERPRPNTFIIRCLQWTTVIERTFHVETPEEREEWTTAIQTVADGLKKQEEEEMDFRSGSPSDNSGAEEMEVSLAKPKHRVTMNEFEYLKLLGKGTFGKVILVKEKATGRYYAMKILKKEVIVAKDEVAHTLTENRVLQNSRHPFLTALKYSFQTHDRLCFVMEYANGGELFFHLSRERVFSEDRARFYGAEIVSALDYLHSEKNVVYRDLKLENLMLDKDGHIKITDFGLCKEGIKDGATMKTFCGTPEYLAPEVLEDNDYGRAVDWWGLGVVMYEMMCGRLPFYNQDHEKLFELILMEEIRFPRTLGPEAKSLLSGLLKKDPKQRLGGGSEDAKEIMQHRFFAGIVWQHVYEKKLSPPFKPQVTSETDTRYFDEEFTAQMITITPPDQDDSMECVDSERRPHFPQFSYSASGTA

[6] = biological target: T1, Inhibitor of nuclear factor kappa-B kinase subunit beta (Homo sapiens, UniProt O14920); test: Inhibition of IKK-beta
T1 sequence (O14920 whole entry): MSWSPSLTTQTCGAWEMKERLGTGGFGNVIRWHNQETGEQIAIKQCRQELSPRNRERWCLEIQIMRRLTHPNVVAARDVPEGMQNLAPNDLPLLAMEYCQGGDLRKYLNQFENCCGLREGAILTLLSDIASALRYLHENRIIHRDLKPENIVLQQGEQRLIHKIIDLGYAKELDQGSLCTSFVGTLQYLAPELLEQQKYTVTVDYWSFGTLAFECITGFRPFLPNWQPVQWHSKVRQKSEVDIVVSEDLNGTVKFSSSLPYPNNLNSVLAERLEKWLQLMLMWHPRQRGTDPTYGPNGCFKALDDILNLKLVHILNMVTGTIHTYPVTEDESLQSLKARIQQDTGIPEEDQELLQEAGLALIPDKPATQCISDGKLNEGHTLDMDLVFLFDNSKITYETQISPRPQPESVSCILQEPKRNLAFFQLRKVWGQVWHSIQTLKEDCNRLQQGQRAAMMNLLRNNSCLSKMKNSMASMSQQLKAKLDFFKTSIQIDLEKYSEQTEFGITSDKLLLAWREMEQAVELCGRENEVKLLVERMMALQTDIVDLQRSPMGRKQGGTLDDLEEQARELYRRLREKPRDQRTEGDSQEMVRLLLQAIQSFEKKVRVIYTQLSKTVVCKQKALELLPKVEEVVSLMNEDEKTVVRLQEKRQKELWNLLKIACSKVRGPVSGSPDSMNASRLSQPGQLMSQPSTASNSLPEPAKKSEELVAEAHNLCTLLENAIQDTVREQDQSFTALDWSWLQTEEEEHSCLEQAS

[7] = biological target: Tyrosine-protein kinase BTK (Homo sapiens, UniProt Q06187); test: Inhibition of BTK
[8] = biological target: Ribosomal protein S6 kinase beta-1 (Homo sapiens, UniProt P23443); test: Inhibition of S6K1
[9] = Antitumor activity against human U87MG cells xenografted mouse administered intravenously twice a week for two weeks; format: functional, U-87MG ATCC; conditions: U-87 MG, iv, 336 h, read-out: MED; how it was run: as §1
[10] = biological target: MAP kinase-activated protein kinase 2 (Homo sapiens, UniProt P49137); test: Inhibition of MK2
Sequence of MAP kinase-activated protein kinase 2 (P49137 whole entry, canonical isoform): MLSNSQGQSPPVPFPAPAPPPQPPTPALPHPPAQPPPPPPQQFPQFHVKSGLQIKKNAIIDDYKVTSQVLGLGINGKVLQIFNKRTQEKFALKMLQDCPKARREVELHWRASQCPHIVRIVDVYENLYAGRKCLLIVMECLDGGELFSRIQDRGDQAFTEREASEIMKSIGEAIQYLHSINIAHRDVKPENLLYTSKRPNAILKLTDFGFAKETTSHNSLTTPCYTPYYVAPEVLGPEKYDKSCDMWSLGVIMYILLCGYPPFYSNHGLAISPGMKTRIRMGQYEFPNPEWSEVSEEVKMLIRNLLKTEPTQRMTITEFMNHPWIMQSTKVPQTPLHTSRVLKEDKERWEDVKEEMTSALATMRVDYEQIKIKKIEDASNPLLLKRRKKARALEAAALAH

[11] = biological target: T2, Phosphatidylinositol 4,5-bisphosphate 3-kinase catalytic subunit alpha isoform (Homo sapiens, UniProt P42336); test: Inhibition of PI3K expressed in Escherichia coli by microtiter plate-based fluorescence polarization assay
T2 sequence (P42336 whole entry, canonical isoform): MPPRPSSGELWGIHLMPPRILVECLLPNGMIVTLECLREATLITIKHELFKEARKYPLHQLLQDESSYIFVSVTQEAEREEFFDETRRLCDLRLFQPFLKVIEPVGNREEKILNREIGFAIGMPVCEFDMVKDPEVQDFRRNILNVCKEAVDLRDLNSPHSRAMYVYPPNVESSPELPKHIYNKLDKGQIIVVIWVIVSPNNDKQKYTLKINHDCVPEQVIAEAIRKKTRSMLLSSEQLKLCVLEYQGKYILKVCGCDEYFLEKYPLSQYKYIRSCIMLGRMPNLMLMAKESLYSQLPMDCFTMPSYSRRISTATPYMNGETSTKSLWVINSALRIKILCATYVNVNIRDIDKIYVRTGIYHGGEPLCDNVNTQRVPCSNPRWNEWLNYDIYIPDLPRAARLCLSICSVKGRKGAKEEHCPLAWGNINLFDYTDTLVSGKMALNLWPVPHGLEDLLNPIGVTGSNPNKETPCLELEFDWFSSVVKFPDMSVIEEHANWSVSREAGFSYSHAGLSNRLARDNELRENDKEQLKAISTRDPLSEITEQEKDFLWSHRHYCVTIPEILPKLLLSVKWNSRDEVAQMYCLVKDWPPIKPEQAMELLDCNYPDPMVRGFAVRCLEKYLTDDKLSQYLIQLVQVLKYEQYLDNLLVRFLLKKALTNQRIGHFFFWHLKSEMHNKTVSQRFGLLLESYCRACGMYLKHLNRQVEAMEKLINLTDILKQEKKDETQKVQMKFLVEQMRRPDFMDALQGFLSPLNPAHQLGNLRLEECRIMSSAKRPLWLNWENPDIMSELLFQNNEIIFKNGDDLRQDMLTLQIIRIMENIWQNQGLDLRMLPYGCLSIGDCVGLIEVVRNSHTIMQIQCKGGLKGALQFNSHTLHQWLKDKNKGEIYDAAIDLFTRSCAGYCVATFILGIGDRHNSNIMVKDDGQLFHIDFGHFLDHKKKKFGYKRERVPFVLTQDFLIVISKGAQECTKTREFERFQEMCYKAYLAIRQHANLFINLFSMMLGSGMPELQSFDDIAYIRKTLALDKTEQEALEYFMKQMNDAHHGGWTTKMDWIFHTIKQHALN
How it was run: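 Fluorescence polarization assay of PI3K activity with PIP2 substrate. Reactions contained 20 mM Hepes pH 7.5, 2 mM MgCl2, 0.05% CHAPS, 0.01% βME, 20 µM PIP2 and 25 µM ATP, and ran 15–30 min at room temperature. They were stopped with buffer holding 10 nM TAMRA-labeled probe and 40 nM GST-GRP1 (E. coli-expressed detector), then incubated 1–2 h before FP readout.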

[12] = biological target: Mitogen-activated protein kinase kinase kinase 8 (Homo sapiens, UniProt P41279); test: Inhibition of Tpl2
Sequence of Mitogen-activated protein kinase kinase kinase 8 (P41279 whole entry): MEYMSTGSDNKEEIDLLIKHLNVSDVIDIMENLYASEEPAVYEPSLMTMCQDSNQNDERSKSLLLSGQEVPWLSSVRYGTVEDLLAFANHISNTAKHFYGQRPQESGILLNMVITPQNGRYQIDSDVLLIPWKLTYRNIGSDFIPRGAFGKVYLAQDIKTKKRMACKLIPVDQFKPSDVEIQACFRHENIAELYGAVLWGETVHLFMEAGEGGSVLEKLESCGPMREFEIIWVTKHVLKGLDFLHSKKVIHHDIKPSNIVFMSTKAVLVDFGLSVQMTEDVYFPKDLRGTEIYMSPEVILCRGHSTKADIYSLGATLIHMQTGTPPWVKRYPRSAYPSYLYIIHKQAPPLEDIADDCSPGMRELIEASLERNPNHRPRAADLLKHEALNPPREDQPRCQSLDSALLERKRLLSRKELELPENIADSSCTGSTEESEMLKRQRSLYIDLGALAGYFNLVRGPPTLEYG

[13] = Inhibition of IGFR
[14] = biological target: Vascular endothelial growth factor receptor 2 (Homo sapiens, UniProt P35968); test: Inhibition of KDR
Sequence of Vascular endothelial growth factor receptor 2 (P35968 whole entry): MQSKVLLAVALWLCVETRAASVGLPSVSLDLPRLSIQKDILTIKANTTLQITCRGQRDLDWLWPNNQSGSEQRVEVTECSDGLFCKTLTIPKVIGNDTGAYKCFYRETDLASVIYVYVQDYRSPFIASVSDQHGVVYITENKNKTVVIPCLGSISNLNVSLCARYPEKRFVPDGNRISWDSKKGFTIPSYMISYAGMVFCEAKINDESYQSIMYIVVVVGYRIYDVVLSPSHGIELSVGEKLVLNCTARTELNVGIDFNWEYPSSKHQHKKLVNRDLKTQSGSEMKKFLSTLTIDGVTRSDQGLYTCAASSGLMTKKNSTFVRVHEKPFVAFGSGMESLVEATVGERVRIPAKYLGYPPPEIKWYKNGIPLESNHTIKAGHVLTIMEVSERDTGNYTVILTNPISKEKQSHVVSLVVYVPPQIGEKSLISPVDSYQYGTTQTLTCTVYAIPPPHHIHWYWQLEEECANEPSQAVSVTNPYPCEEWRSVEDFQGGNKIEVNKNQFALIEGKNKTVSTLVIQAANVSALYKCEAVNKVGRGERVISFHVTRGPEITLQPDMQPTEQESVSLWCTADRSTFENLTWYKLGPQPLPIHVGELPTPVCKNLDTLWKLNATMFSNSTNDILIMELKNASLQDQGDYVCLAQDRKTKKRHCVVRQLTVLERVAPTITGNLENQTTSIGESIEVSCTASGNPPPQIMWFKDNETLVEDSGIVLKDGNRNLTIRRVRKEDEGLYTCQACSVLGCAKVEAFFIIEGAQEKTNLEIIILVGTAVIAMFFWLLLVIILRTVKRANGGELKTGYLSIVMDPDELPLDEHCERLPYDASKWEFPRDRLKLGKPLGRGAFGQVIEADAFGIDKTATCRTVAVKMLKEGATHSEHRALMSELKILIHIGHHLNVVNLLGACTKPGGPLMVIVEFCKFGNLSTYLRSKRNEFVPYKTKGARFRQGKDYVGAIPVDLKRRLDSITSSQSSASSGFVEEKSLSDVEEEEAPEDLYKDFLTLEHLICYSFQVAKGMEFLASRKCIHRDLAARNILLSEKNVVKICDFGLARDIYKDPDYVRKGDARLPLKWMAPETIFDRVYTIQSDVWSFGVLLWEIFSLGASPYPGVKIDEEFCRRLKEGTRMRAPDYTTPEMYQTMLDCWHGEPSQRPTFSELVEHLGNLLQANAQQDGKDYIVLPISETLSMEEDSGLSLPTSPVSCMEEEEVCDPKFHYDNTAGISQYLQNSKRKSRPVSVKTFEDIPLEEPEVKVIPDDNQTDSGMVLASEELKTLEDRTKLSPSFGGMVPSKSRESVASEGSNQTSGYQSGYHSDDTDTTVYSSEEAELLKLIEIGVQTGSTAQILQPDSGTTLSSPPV

[15] = biological target: Tyrosine-protein kinase Lyn (Homo sapiens, UniProt P07948); test: Inhibition of LYN
Sequence of Tyrosine-protein kinase Lyn (P07948 whole entry): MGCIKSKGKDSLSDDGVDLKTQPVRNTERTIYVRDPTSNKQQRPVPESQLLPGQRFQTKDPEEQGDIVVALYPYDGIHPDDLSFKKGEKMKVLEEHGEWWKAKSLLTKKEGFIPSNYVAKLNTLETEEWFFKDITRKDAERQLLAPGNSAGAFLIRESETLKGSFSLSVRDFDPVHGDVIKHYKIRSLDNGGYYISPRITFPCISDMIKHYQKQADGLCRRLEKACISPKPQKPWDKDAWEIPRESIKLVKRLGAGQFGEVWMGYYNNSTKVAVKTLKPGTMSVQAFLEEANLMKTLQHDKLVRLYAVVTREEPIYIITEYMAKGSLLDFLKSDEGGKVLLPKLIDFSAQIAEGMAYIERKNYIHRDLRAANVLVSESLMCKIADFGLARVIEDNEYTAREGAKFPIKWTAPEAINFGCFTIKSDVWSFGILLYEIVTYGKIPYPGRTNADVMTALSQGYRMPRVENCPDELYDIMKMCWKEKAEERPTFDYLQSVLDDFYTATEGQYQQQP

[16] = biological target: Dual specificity mitogen-activated protein kinase kinase 1 (Homo sapiens, UniProt Q02750); test: Inhibition of MEK1
Sequence of Dual specificity mitogen-activated protein kinase kinase 1 (Q02750 whole entry): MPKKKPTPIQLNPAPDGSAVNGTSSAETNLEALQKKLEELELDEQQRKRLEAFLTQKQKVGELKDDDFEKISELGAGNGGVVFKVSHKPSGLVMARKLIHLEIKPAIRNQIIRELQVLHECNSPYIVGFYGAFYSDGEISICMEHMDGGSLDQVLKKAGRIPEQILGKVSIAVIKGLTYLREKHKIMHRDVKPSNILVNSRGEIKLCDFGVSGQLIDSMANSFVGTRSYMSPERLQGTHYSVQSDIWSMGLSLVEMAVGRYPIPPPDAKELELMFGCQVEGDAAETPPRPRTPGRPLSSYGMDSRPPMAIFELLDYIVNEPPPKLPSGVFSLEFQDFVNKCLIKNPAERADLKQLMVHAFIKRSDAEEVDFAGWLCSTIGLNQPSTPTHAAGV

LNCaP = test: Growth inhibition of human LNCap cells; format: functional, cell-based
[17] = biological target: Cyclin-dependent kinase 4 (Homo sapiens, UniProt P11802); test: Inhibition of CDK4
Sequence of Cyclin-dependent kinase 4 (P11802 whole entry): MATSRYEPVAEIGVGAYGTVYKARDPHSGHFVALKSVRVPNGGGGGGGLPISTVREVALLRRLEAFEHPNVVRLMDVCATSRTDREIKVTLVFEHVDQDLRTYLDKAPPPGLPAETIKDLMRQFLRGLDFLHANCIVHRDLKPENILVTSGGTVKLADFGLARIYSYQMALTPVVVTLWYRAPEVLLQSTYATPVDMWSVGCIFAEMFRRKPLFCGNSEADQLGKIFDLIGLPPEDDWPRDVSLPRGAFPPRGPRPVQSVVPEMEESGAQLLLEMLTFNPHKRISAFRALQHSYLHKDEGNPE

[18] = Chemical stability at pH 7.4; format: physicochemical; conditions: buffer, read-out: Stability
How it was run: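 Compound was incubated with the dipeptide lysine-phenylalanine at pH 7.4. Half-life of amine adduct formation was measured.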

[19] = Half life in mouse at 5 mg/kg, iv; format: ADME, organism-based; design: dose 5 mg/kg, route intravenous; conditions: in vivo
How it was run: (§2)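 Nude mice received a single intravenous bolus of 5 mg/kg. Plasma levels of parent and the 11-deacetylated metabolite were followed over time to derive clearance, volume of distribution and half-life.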

[20] = biological target: T3, Phosphatidylinositol 4,5-bisphosphate 3-kinase catalytic subunit delta isoform (Homo sapiens, UniProt O00329); test: Inhibition of PI3Kdelta
T3 sequence (O00329 whole entry): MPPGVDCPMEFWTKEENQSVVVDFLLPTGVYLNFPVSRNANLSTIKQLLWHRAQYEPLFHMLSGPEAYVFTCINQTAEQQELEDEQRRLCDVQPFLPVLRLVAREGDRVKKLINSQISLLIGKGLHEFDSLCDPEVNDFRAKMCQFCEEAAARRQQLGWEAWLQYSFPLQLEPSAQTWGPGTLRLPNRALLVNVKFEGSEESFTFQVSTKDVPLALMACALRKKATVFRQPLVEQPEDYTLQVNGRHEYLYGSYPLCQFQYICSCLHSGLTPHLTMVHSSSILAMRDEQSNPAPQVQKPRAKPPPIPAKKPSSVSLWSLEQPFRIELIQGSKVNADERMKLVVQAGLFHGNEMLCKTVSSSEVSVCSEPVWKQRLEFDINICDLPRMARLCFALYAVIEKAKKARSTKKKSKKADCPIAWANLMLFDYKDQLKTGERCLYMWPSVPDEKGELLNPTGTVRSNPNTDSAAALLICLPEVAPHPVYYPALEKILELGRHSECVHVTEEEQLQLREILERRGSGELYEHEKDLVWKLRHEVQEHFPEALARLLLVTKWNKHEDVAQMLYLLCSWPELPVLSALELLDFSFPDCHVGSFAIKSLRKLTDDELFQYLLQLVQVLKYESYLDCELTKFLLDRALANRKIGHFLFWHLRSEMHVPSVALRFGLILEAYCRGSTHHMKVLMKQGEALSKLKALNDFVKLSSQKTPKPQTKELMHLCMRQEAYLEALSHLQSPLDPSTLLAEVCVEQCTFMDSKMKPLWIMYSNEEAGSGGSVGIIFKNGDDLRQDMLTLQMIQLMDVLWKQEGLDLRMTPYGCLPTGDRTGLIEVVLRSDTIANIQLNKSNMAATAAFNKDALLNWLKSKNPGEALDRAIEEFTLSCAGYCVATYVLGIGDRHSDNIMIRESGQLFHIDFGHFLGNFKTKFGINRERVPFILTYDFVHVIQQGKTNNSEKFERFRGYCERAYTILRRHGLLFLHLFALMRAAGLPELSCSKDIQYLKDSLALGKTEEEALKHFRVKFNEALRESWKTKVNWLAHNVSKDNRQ
How it was run: (§3)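 Fluorescence polarization assay using purchased PI3K enzyme. It was stopped with TAMRA-labeled probe (10 nM) plus GST-GRP1 (40 nM), incubated 1–2 h, and FP was read.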

[21] = Volume of distribution in mouse at 5 mg/kg, iv; format: ADME, organism-based; design: dose 5 mg/kg, route intravenous; conditions: in vivo, read-out: Vdss; how it was run: as §2
[22] = biological target: Phosphatidylinositol 4,5-bisphosphate 3-kinase catalytic subunit gamma isoform (Homo sapiens, UniProt P48736); test: Inhibition of PI3Kgamma; how it was run: as §3
[23] = biological target: T2, Phosphatidylinositol 4,5-bisphosphate 3-kinase catalytic subunit alpha isoform; test: Inhibition of PI3K mediated S6K phosphorylation in PTEN negative human U87MG cells at 30 ng/ml; format: cell-based; conditions: U-87MG ATCC
How it was run: (§4)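 PTEN-negative U87MG cells were plated in six-well plates for 24 h, then treated in growth medium for 6 h against a DMSO control. PI3K pathway phosphorylation was then assessed.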

[24] = Clearance in mouse at 5 mg/kg, iv; format: ADME, organism-based; design: dose 5 mg/kg, route intravenous; conditions: in vivo; how it was run: as §2
[25] = biological target: Phosphatidylinositol 4,5-bisphosphate 3-kinase catalytic subunit beta isoform (Homo sapiens, UniProt P42338); test: Inhibition of PI3Kbeta; how it was run: as §3
[26] = Aqueous solubility of the compound; format: physicochemical
[27] = biological target: T2, Phosphatidylinositol 4,5-bisphosphate 3-kinase catalytic subunit alpha isoform; test: Inhibition of PI3K mediated AKT phosphorylation in PTEN negative human U87MG cells at 30 ng/ml; format: cell-based; conditions: U-87MG ATCC; how it was run: as §4

Structure (SMILES) | IC50 [2] | IC50 [3] | minimal effective dose [4] | IC50 [5] | IC50 [6] | IC50 [8] | minimal effective dose [9] | IC50 [10] | IC50 [11] | IC50 [12] | IC50 [13] | IC50 [14] | IC50 [15] | IC50 [16] | IC50 (LNCaP) | IC50 [17] | half-life [18] | half-life [19] | other results
COC[C@H]1OC(=O)/C(=C/N(CCO)C(C)(C)C)C2=C(O)C(=O)C3=C([C@H](OC(C)=O)C[C@]4(C)[C@@H](O)CC[C@@H]34)[C@]21C | 28.6 µM | > 10 µM | 15 mg/kg | > 30 µM | > 10 µM | > 30 µM | 7.5 mg/kg | > 200 µM | 1.11 µM | > 40 µM | > 10 µM | > 10 µM | > 30 µM | > 10 µM | 0.128 µM | > 50 µM |  |  | minimal effective dose [1]: 5 mg/kg; IC50 [7]: > 10 µM
COC[C@H]1OC(=O)c2coc3c2[C@@]1(C)C1=C(C3=O)[C@@H]2CC[C@H](O)[C@@]2(C)C[C@H]1OC(C)=O | 0.193 µM |  |  |  |  |  |  |  | 0.0027 µM |  |  |  |  |  | 1.46 µM |  | 4 min | 4 min | 
COC[C@H]1OC(=O)/C(=C/N(C)CCCN(C)C)C2=C(O)C(=O)C3=C([C@H](OC(C)=O)C[C@]4(C)[C@@H](O)CC[C@@H]34)[C@]21C | 2.92 µM | > 10 µM | 2.5 mg/kg | > 30 µM | > 10 µM | > 30 µM | < 1.25 mg/kg | > 200 µM | 0.064 µM | > 40 µM | > 10 µM | > 10 µM | > 30 µM | > 10 µM | 0.389 µM | > 50 µM |  | 30 min | IC50 [20]: 0.011 µM; Vd [21]: 0.7 L/kg; IC50 [22]: 8 µM; Activity [23]: Active; clearance [24]: 50 mL/min/kg; IC50 [25]: 0.013 µM; solubility [26]: > 10000 µg/mL; Activity [27]: Active
CCN(/C=C1/C(=O)O[C@H](COC)[C@@]2(C)C1=C(O)C(=O)C1=C2[C@H](OC(C)=O)C[C@]2(C)[C@@H](O)CC[C@@H]12)CC | 14 µM |  |  |  |  |  |  |  | 0.382 µM |  |  |  |  |  | 0.16 µM |  | 57 min |  | 
